Data as given in ChEMBL document CHEMBL1148344, “3-(2-aminoalkyl)-1-(2,6-difluorobenzyl)-5- (2-fluoro-3-methoxyphenyl)-6-methyl-uracils as orally bioavailable antagonists of the human gonadotropin releasing hormone receptor” (J Med Chem, 2004).

Tests used:
[1] = molecular target: T1, Gonadotropin-releasing hormone receptor (Homo sapiens, UniProt P30968); assay: Binding affinity towards human gonadotropin releasing hormone receptor using des-Gly10[125I]Tyr5,D-Leu6,NMeLeu7,Pro9-NEt]GnRH as radioligand expressed in HEK293 cells; assay type: cell-based
T1 sequence (P30968 whole entry): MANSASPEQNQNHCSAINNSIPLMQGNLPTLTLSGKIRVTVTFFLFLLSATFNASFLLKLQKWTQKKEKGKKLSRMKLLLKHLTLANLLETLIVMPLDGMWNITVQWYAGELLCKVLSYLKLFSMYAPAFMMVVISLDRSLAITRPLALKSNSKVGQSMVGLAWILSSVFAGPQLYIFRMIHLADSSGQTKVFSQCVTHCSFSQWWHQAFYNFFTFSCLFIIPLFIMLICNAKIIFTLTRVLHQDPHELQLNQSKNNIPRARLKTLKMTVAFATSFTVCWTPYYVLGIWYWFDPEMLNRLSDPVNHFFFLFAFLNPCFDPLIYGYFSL
How it was run: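 Competitive displacement at cloned human GnRH receptor expressed in HEK293 cells, 96-well filtration format. Three to eight independent experiments.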

[2] = Half life in mouse; assay type: ADME, organism-based; settings: in vivo
How it was run: (§1)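 Mice dosed orally and intravenously at 10 mg/kg. Pharmacokinetic parameters derived from plasma exposure after each route.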

[3] = Bioavailability in mouse; assay type: ADME, organism-based; settings: in vivo; how it was run: as §1
[4] = Clearance in mouse; assay type: ADME, organism-based; settings: in vivo; how it was run: as §1
[5] = Volume of distribution in mouse; assay type: ADME, organism-based; settings: in vivo; how it was run: as §1
[6] = Inhibitory concentration of compound against GnRH stimulated calcium flux in transfected cells; assay type: functional, cell-based
How it was run: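 GnRH-stimulated Ca2+ flux measured in hGnRH receptor-transfected cells. Inhibition tested across a concentration series, with IC50 taken from the dose-response curve.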

[7] = molecular target: T2, Gonadotropin-releasing hormone receptor (Rattus norvegicus, UniProt P30969); assay: Tested for binding affinity towards rat gonadotropin releasing hormone receptor
T2 sequence (P30969 whole entry): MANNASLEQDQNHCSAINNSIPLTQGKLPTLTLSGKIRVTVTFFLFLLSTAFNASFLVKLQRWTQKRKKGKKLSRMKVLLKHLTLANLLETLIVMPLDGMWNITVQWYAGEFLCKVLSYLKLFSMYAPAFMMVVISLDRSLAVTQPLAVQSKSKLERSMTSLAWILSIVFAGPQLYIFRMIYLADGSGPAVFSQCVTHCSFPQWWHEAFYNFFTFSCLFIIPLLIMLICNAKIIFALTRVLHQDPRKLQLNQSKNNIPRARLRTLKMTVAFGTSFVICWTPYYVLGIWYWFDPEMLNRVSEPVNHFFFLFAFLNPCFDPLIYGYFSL

Row | SMILES | Ki [1] | also measured
1 | COc1cccc(-c2c(C)n(Cc3c(F)cccc3F)c(=O)n(C[C@@H](C)N)c2=O)c1F | 595 nM | 
2 | CN[C@H](CC(C)C)Cn1c(=O)c(-c2cccc(OC)c2F)c(C)n(Cc2c(F)cccc2F)c1=O | 1.2 nM | 
3 | COc1cccc(-c2c(C)n(Cc3c(F)cccc3F)c(=O)n(C[C@H](Cc3ccccc3)N(C)C)c2=O)c1F | 7.9 nM | 
4 | COc1cccc(-c2c(C)n(Cc3c(F)cccc3F)c(=O)n(C[C@H](C3CCCC3)N(C)C)c2=O)c1F | 2.4 nM | 
5 | COc1cccc(-c2c(C)n(Cc3c(F)cccc3F)c(=O)n(C[C@@H](CC(C)C)NC(C)C)c2=O)c1F | 12 nM | 
6 | COc1cccc(-c2c(C)n(Cc3c(F)cccc3F)c(=O)n(CC(N)C3CCCCC3)c2=O)c1F (single isomer, unassigned) | 46 nM | 
7 | COc1cccc(-c2c(C)n(Cc3c(F)cccc3F)c(=O)n(C[C@@H](C3CCCC3)N(C)C)c2=O)c1F | 0.6 nM | 
8 | COc1cccc(-c2c(C)n(Cc3c(F)cccc3F)c(=O)n(C[C@H](N)CC(C)C)c2=O)c1F | 6.4 nM | half-life [2]: 42 min; bioavailability [3]: 6%; clearance [4]: 65.7 mL/min/kg; Vd [5]: 3.9 L/kg
9 | COc1cccc(-c2c(C)n(Cc3c(F)cccc3F)c(=O)n(C[C@H](N)Cc3ccccc3)c2=O)c1F | 66 nM | 
10 | COc1cccc(-c2c(C)n(Cc3c(F)cccc3F)c(=O)n(C[C@H](C)N)c2=O)c1F | > 10000 nM | 
11 | COc1cccc(-c2c(C)n(Cc3c(F)cccc3F)c(=O)n(C[C@H](NC(C)C)C3CCCC3)c2=O)c1F | 12 nM | 
12 | COc1cccc(-c2c(C)n(Cc3c(F)cccc3F)c(=O)n(C[C@@H](N)CC(C)C)c2=O)c1F | 39 nM | 
13 | COc1cccc(-c2c(C)n(Cc3c(F)cccc3F)c(=O)n(C[C@H](N)C(C)C)c2=O)c1F | 51 nM | 

Continued, in another order:

Row | Ki [1] | SMILES | also measured
14 | 94 nM | COc1cccc(-c2c(C)n(Cc3c(F)cccc3F)c(=O)n(C[C@@H](N)C3CCCC3)c2=O)c1F | 
15 | 973 nM | COc1cccc(-c2c(C)n(Cc3c(F)cccc3F)c(=O)n(C[C@@H](N)C(C)C)c2=O)c1F | 
16 | 965 nM | COc1cccc(-c2c(C)n(Cc3c(F)cccc3F)c(=O)n(C[C@@H](N)CCc3ccccc3)c2=O)c1F | 
17 | 16 nM | COc1cccc(-c2c(C)n(Cc3c(F)cccc3F)c(=O)n(C[C@@H](N)Cc3ccccc3)c2=O)c1F | half-life [2]: 54 min; bioavailability [3]: 11%; clearance [4]: 65.6 mL/min/kg; Vd [5]: 4.9 L/kg
18 | 51 nM | COc1cccc(-c2c(C)n(Cc3c(F)cccc3F)c(=O)n(C[C@H](C)NCc3ccccc3)c2=O)c1F | half-life [2]: 66 min; bioavailability [3]: 3%; clearance [4]: 81.3 mL/min/kg; Vd [5]: 7.9 L/kg
19 | 23 nM | COc1cccc(-c2c(C)n(Cc3c(F)cccc3F)c(=O)n(C[C@H](NC(C)C)C3CCCCC3)c2=O)c1F | 
20 | 4.1 nM | COc1cccc(-c2c(C)n(Cc3c(F)cccc3F)c(=O)n(C[C@@H](C3CCCCC3)N(C)C)c2=O)c1F | 
21 | 6.5 nM | COc1cccc(-c2c(C)n(Cc3c(F)cccc3F)c(=O)n(C[C@H](N)C3CCCCC3)c2=O)c1F | IC50 [6]: 60 nM; half-life [2]: 78 min; bioavailability [3]: 11%; clearance [4]: 65.4 mL/min/kg; Vd [5]: 7.3 L/kg
22 | 71 nM | COc1cccc(-c2c(C)n(Cc3c(F)cccc3F)c(=O)n(C[C@H](N)CC(C)(C)C)c2=O)c1F | 
23 | 8.1 nM | CN[C@@H](Cc1ccccc1)Cn1c(=O)c(-c2cccc(OC)c2F)c(C)n(Cc2c(F)cccc2F)c1=O | IC50 [6]: 20 nM; half-life [2]: 48 min; Ki [7]: 11000 nM; bioavailability [3]: 42%; clearance [4]: 97.2 mL/min/kg; Vd [5]: 6.9 L/kg
24 | 10 nM | COc1cccc(-c2c(C)n(Cc3c(F)cccc3F)c(=O)n(C[C@H](N)C3CCCC3)c2=O)c1F | 
